Laboratory results taken from ChEMBL document CHEMBL1124270, “Quinolone antibacterial agents. Synthesis and structure-activity relationships of 8-substituted quinoline-3-carboxylic acids and 1,8-naphthyridine-3-carboxylic acids” (1988).
≈ marks a conversion by molar mass, not a printed value.

Key:
Type in all cases: functional
Escherichia coli [1] = assay: Minimum concentration needed to produce linear DNA at an intensity relative to oxolinic at 10 ug/mL in Escherichia coli H560 in vitro.
Outline: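 DNA gyrase cleavage test, run as previously described: end point is the lowest drug level (µg/mL) that yields linear DNA at a band intensity matching oxolinic acid at 10 µg/mL. Values come from duplicate or triplicate experiments and are stated as accurate to ±50%.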

Escherichia coli [2] = assay: Minimum inhibitory concentration against Escherichia coli H560 in vitro.
Escherichia coli [3] = assay: Minimum inhibitory concentration against Escherichia coli vogel in vitro.
Enterobacter cloacae = assay: Minimum inhibitory concentration against Enterobacter cloacae HA 2646 in vitro.
Klebsiella pneumoniae = assay: Minimum inhibitory concentration against Klebsiella pneumoniae MGH-2 in vitro.
Mus musculus [4] = assay: In vivo potency against Escherichia coli vogel using mouse protection assay when given perorally; conditions: po, read-out: PD50
Mus musculus [5] = assay: In vivo potency against Escherichia coli vogel using mouse protection assay when given subcutaneously; conditions: sc, read-out: PD50
Staphylococcus aureus [6] = assay: In vivo potency against Staphylococcus aureus using mouse protection assay following p.o. administration.; conditions: po, read-out: PD50
Staphylococcus aureus [7] = assay: In vivo potency against Staphylococcus aureus using mouse protection assay following s.c. administration.; conditions: sc, read-out: PD50
Streptococcus pneumoniae [8] = assay: In vivo potency against Streptococcus pneumoniae using mouse protection assay following p.o. administration.; conditions: po, read-out: PD50
Pseudomonas aeruginosa = assay: Minimum inhibitory concentration against Pseudomonas aeruginosa UI-18 in vitro.
Providencia rettgeri = assay: Minimum inhibitory concentration against Providencia rettgeri H1771 in vitro.
Streptococcus pyogenes = assay: Minimum inhibitory concentration against Streptococcus pyogenes C203 in vitro.
Streptococcus pneumoniae [9] = assay: Minimum inhibitory concentration against Streptococcus pneumoniae SV-1 in vitro.
Staphylococcus aureus [10] = assay: Minimum inhibitory concentration against Staphylococcus aureus H228 in vitro.
Staphylococcus aureus [11] = assay: Minimum inhibitory concentration against Staphylococcus aureus UC-76 in vitro.
Enterococcus faecalis = assay: Minimum inhibitory concentration against Streptococcus faecalis MGH-2 in vitro.
Streptococcus pneumoniae [12] = assay: In vivo potency against Streptococcus pneumoniae using mouse protection assay following s.c. administration.; conditions: sc, read-out: PD50

Structure (SMILES) | DNA cleavage conc (gyrase) (Escherichia coli [1]) [µg/mL] | MIC (Escherichia coli [2]) [µg/mL] | MIC (Escherichia coli [3]) [µg/mL] | MIC (Enterobacter cloacae) [µg/mL] | MIC (Klebsiella pneumoniae) [µg/mL] | ED50 (Mus musculus [4]) [mg/kg] | ED50 (Mus musculus [5]) [mg/kg] | ED50 (Staphylococcus aureus [6]) [mg/kg] | ED50 (Staphylococcus aureus [7]) [mg/kg] | ED50 (Streptococcus pneumoniae [8]) [mg/kg] | MIC (Pseudomonas aeruginosa) [µg/mL] | MIC (Providencia rettgeri) [µg/mL] | MIC (Streptococcus pyogenes) [µg/mL] | MIC (Streptococcus pneumoniae [9]) [µg/mL] | MIC (Staphylococcus aureus [10]) [µg/mL] | MIC (Staphylococcus aureus [11]) [µg/mL] | MIC (Enterococcus faecalis) [µg/mL] | ED50 (Streptococcus pneumoniae [12]) [mg/kg]
CCNCC1CCN(c2nc3c(cc2F)c(=O)c(C(=O)O)cn3C2CC2)C1 (stereo not drawn) | 0.75 | 0.05 (≈ 0.134 µM) | 0.1 (≈ 0.267 µM) | 0.2 (≈ 0.534 µM) | 0.1 (≈ 0.267 µM) | 7 | 1 | 62 | 15 | 16 | 0.8 (≈ 2.14 µM) | 0.8 (≈ 2.14 µM) | 0.1 (≈ 0.267 µM) | 0.1 (≈ 0.267 µM) | 0.1 (≈ 0.267 µM) | 0.05 (≈ 0.134 µM) | 0.1 (≈ 0.267 µM) | 6
CC1COc2c(N3CCC(N)C3)c(F)cc3c(=O)c(C(=O)O)cn1c23.Cl (stereo not drawn) | 0.75 | 0.2 | 0.4 | 0.4 | 0.4 | 25 | 2 | – | – | – | 0.4 | 0.8 | 0.2 | 0.8 | 1.6 | 0.1 | 1.6 | –
CC(C)NCC1CCN(c2nc3c(cc2F)c(=O)c(C(=O)O)cn3C2CC2)C1 (stereo not drawn) | 2.5 | 0.1 (≈ 0.257 µM) | 0.2 (≈ 0.515 µM) | 0.2 (≈ 0.515 µM) | 0.4 (≈ 1.03 µM) | 8 | 2 | 35 | 16 | – | 0.8 (≈ 2.06 µM) | 1.6 (≈ 4.12 µM) | 0.2 (≈ 0.515 µM) | 0.2 (≈ 0.515 µM) | 0.2 (≈ 0.515 µM) | 0.1 (≈ 0.257 µM) | 0.2 (≈ 0.515 µM) | –
Cl.Cl.NC1CCN(c2cc3c(cc2F)c(=O)c(C(=O)O)cn3C2CC2)C1 (stereo not drawn) | 0.1 | 0.006 | 0.025 | 0.025 | 0.1 | 3 | 0.5 | 49.5 | – | 43 | 0.1 | 0.1 | 0.1 | 0.05 | 0.1 | 0.025 | 0.1 | 4
CCNCC1CCN(c2c(F)cc3c(=O)c(C(=O)O)cn(C4CC4)c3c2F)C1 (stereo not drawn) [PD-117558] | 0.25 | 0.025 (≈ 0.0639 µM) | 0.05 (≈ 0.128 µM) | 0.1 (≈ 0.255 µM) | 0.1 (≈ 0.255 µM) | 4 | 1 | 59 | 40 | 3 | 0.4 (≈ 1.02 µM) | 0.2 (≈ 0.511 µM) | 0.025 (≈ 0.0639 µM) | 0.025 (≈ 0.0639 µM) | 0.025 (≈ 0.0639 µM) | 0.006 (≈ 0.0153 µM) | 0.025 (≈ 0.0639 µM) | 2
O=C(O)c1cn(C2CC2)c2nc(N3CCNCC3)c(F)cc2c1=O | 1 | 0.05 (≈ 0.15 µM) | 0.05 (≈ 0.15 µM) | 0.1 (≈ 0.301 µM) | 0.1 (≈ 0.301 µM) | 0.7 | 0.4 | 14 | 6 | – | 0.2 (≈ 0.602 µM) | 0.2 (≈ 0.602 µM) | 1.6 (≈ 4.81 µM) | 1.6 (≈ 4.81 µM) | 1.6 (≈ 4.81 µM) | 0.4 (≈ 1.2 µM) | 1.6 (≈ 4.81 µM) | –
Cl.NC1CCN(c2c(F)cc3c(=O)c(C(=O)O)cn(C4CC4)c3c2F)C1 (stereo not drawn) | 0.1 | 0.006 | 0.013 | 0.025 | 0.025 | 1 | 0.2 | 7 | 3 | 15 | 0.1 | 0.05 | 0.05 | 0.05 | 0.05 | 0.025 | 0.05 | 6
NC1CCN(c2nc3c(cc2F)c(=O)c(C(=O)O)cn3C2CC2)C1 (stereo not drawn) | 1 | 0.006 (≈ 0.0181 µM) | 0.013 (≈ 0.0391 µM) | 0.05 (≈ 0.15 µM) | 0.025 (≈ 0.0752 µM) | 2 | 0.6 | 7 | 3 | 58 | 0.05 (≈ 0.15 µM) | 0.1 (≈ 0.301 µM) | 0.2 (≈ 0.602 µM) | 0.2 (≈ 0.602 µM) | 0.2 (≈ 0.602 µM) | 0.013 (≈ 0.0391 µM) | 0.2 (≈ 0.602 µM) | 33
CN(C)CC1CCN(c2cc3c(cc2F)c(=O)c(C(=O)O)cn3C2CC2)C1 (stereo not drawn) | 0.75 | 0.1 (≈ 0.268 µM) | 0.1 (≈ 0.268 µM) | 0.1 (≈ 0.268 µM) | 0.2 (≈ 0.536 µM) | 4 | 2 | 47 | 26 | 18 | 1.6 (≈ 4.28 µM) | 0.4 (≈ 1.07 µM) | 0.2 (≈ 0.536 µM) | 0.1 (≈ 0.268 µM) | 0.1 (≈ 0.268 µM) | 0.1 (≈ 0.268 µM) | 0.2 (≈ 0.536 µM) | 9
